What was measured:
[1] = molecular target: Cruzipain (Trypanosoma cruzi) (UniProt P25779); experiment: Inhibition of Trypanosoma cruzi cruzain at 100 uM using Z-Phe-Arg-aminomethylcoumarin as substrate measured after 5 mins by spectrofluorimetry
Outline: (§1)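 Recombinant cruzain (0.5 nM, MMTS-protected, anion-exchange purified) in 0.1 M sodium acetate pH 5.5 with 0.1 mM beta-mercaptoethanol and 2.5 uM Z-FR-AMC, read fluorimetrically over 5 min; activity from initial rate versus DMSO control. Triton X-100 0.01% standard; detergent-sensitivity tests used 0.01% vs 0.1%. Run with and without 10 min pre-incubation; two independent experiments in triplicate; E64 100 uM positive control.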

Trypanosoma cruzi [2] = experiment: Antitrypanosomal activity against trypomastigote stage of Trypanosoma cruzi Y at 25 uM measured after 24 hrs using propidium iodide by neubauer chamber method relative to control; assay type: functional
Outline: (§2)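 Y strain trypomastigotes from LLC-MK2 culture supernatant, 4.0 × 10^5 per well, exposed to five compound concentrations (DMSO solutions) for 24 h at 37 °C, 5% CO2; propidium iodide 400 ng/mL for 5 min, then viable motile parasites counted in a Neubauer chamber. Percent inhibition versus untreated cultures.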

Trypanosoma cruzi [3] = experiment: Antitrypanosomal activity against amastigote stage of Trypanosoma cruzi CA-I/72 infected in mouse C2C12 cells at 10 uM measured after 3 days by DAPI staining-based assay relative to control; assay type: functional; conditions: CA-I/72, C2C12, 72 h
Outline: (§3)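 T. cruzi CA-I/72 trypomastigotes harvested from infected C2C12 myocytes 7 days post-infection, mixed with C2C12 cells (1:15 host:parasite), treated immediately with serially diluted compound; 3 days incubation, paraformaldehyde fixation, DAPI staining, automated high-content imaging. Activity normalized to untreated wells and 10 uM benznidazole; host viability as C2C12 count relative to untreated wells.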

[4] = molecular target: Cruzipain (Trypanosoma cruzi) (UniProt P25779); experiment: Inhibition of Trypanosoma cruzi cruzain at 100 uM pre-incubated for 10 mins followed by addition of Z-Phe-Arg-aminomethylcoumarin as substrate measured after 5 mins by spectrofluorimetry; outline: as §1
Trypanosoma cruzi [5] = experiment: Antitrypanosomal activity against amastigote stage of Trypanosoma cruzi CA-I/72 infected in mouse C2C12 cells measured after 3 days by DAPI staining-based assay; assay type: functional, organism-based; conditions: CA-I/72, C2C12, 72 h; outline: as §3
J774 = experiment: (§4) Cytotoxicity against mouse J774 cells assessed as cell viability at 10 uM measured after 24 hrs by MTT assay; assay type: cell-based; conditions: j774, 24 h, 10 µM
Outline: (§5)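 J774 macrophages seeded in RPMI-1640 with 10% FBS for 16 hours, exposed 24 h at 37 °C to compound (10–100 umol/L range) in 0.01% DMSO vehicle; MTT (5 mg/mL) 4 h, formazan dissolved in DMSO, absorbance 540 nm. Viability as percent of untreated cells; three wells per treatment.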

[6] = molecular target: Cruzipain (Trypanosoma cruzi) (UniProt P25779); experiment: Inhibition of Trypanosoma cruzi cruzain at 100 uM using Z-Phe-Arg-aminomethylcoumarin as substrate measured after 5 mins in presence of 0.1% triton by spectrofluorimetry; outline: as §1
Cruzipain = Cruzipain (Trypanosoma cruzi, UniProt P25779); experiment: Inhibition of Trypanosoma cruzi cruzain using Z-Phe-Arg-aminomethylcoumarin as substrate measured after 5 mins by spectrofluorimetry
Cruzipain, sequence (P25779 whole entry): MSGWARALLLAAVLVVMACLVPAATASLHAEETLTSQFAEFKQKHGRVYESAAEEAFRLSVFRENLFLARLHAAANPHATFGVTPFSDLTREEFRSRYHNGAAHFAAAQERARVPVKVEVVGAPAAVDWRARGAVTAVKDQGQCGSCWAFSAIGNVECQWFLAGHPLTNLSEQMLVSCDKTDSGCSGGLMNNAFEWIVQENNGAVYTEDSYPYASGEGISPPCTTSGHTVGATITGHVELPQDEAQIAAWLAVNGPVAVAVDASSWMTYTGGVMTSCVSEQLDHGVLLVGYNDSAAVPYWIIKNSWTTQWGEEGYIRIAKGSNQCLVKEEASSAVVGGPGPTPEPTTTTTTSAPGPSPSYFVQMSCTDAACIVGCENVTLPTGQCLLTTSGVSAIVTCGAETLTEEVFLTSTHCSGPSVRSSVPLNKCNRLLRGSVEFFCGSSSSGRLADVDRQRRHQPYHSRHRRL
Outline: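 IC50 for cruzain: 10 min enzyme–compound pre-incubation, then 0.5 nM cruzain with 2.5 uM Z-FR-AMC in 0.1 M sodium acetate pH 5.5, 0.1 mM beta-mercaptoethanol, 0.01% Triton X-100, fluorescence over 5 min; at least nine compound concentrations in triplicate, two independent experiments, curves fitted for IC50.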

[7] = molecular target: Cruzipain (Trypanosoma cruzi) (UniProt P25779); experiment: Inhibition of Trypanosoma cruzi cruzain at 100 uM using Z-Phe-Arg-aminomethylcoumarin as substrate measured after 5 mins in presence of 0.01% triton by spectrofluorimetry; outline: as §1
Trypanosoma cruzi [8] = experiment: Antitrypanosomal activity against trypomastigote stage of Trypanosoma cruzi Y measured after 24 hrs using propidium iodide by neubauer chamber method; assay type: functional, organism-based; outline: as §2
[9] = molecular target: Cruzipain (Trypanosoma cruzi) (UniProt P25779); experiment: Inhibition of Trypanosoma cruzi cruzain at 25 uM pre-incubated for 10 mins followed by addition of Z-Phe-Arg-aminomethylcoumarin as substrate measured after 5 mins by spectrofluorimetry; outline: as §1
[10] = molecular target: Cruzipain (Trypanosoma cruzi) (UniProt P25779); experiment: Inhibition of Trypanosoma cruzi cruzain at 25 uM using Z-Phe-Arg-aminomethylcoumarin as substrate measured after 5 mins by spectrofluorimetry; outline: as §1
[11] = molecular target: Cruzipain (Trypanosoma cruzi) (UniProt P25779); experiment: Inhibition of Trypanosoma cruzi cruzain at 50 uM using Z-Phe-Arg-aminomethylcoumarin as substrate measured after 5 mins in presence of BSA by spectrofluorimetry
Outline: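 Cruzain aggregation test: compound pre-incubated with 2 mg/mL BSA, then cruzain (0.5 nM) activity on 2.5 uM Z-FR-AMC in 0.1 M sodium acetate pH 5.5, 0.1 mM beta-mercaptoethanol, 0.01% Triton X-100, monitored 5 min by fluorescence; inhibition from initial rate against DMSO control.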

[12] = molecular target: Cruzipain (Trypanosoma cruzi) (UniProt P25779); experiment: Inhibition of Trypanosoma cruzi cruzain at 50 uM using Z-Phe-Arg-aminomethylcoumarin as substrate measured after 5 mins in presence of 0.01% triton by spectrofluorimetry; outline: as §1
[13] = molecular target: Cruzipain (Trypanosoma cruzi) (UniProt P25779); experiment: Inhibition of Trypanosoma cruzi cruzain at 50 uM using Z-Phe-Arg-aminomethylcoumarin as substrate measured after 5 mins in presence of 0.1% triton by spectrofluorimetry; outline: as §1
[14] = molecular target: Cruzipain (Trypanosoma cruzi) (UniProt P25779); experiment: Inhibition of Trypanosoma cruzi cruzain at 50 uM using Z-Phe-Arg-aminomethylcoumarin as substrate measured after 5 mins by spectrofluorimetry; outline: as §1
[15] = as §4; assay type: cell-based; conditions: J774 cells, read-out: Activity; outline: as §5
[16] = molecular target: Cruzipain (Trypanosoma cruzi) (UniProt P25779); experiment: Inhibition of Trypanosoma cruzi cruzain at 50 uM pre-incubated for 10 mins followed by addition of Z-Phe-Arg-aminomethylcoumarin as substrate measured after 5 mins by spectrofluorimetry; outline: as §1
[17] = molecular target: Cruzipain (Trypanosoma cruzi) (UniProt P25779); experiment: Inhibition of Trypanosoma cruzi cruzain at 6.25 uM using Z-Phe-Arg-aminomethylcoumarin as substrate measured after 5 mins in presence of 0.1% triton by spectrofluorimetry; outline: as §1
[18] = molecular target: Cruzipain (Trypanosoma cruzi) (UniProt P25779); experiment: Inhibition of Trypanosoma cruzi cruzain at 6.25 uM using Z-Phe-Arg-aminomethylcoumarin as substrate measured after 5 mins in presence of 0.01% triton by spectrofluorimetry; outline: as §1

Cruzipain (Trypanosoma cruzi), sequence (P25779 123-467 limits assumed): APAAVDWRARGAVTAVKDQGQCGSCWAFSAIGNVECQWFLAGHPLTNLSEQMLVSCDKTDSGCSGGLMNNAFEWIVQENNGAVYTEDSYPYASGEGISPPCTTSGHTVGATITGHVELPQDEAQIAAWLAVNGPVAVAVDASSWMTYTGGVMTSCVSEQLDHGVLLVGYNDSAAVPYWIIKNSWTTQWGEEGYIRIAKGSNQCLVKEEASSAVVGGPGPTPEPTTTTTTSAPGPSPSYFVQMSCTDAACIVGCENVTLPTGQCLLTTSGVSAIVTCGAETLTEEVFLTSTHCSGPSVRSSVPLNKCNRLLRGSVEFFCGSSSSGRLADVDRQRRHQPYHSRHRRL

Structure (SMILES)	inhibition [1] [%]	inhibition at 25 µM (Trypanosoma cruzi [2]) [%]	inhibition at 10 µM (Trypanosoma cruzi [3]) [%]	inhibition [4] [%]	further results
CC(C)OC(=O)c1c(/N=C2\SC(CC(=O)O)C(=O)N2c2ccccc2)sc2c1CCCC2 (stereo not given)	32	6.4	43.5	77	
C=CCN1C(=O)C(C(=O)OCC)S/C1=N\c1sc2c(c1C(=O)OCC)CCCC2 (stereo not given)	18	16.7	30	59	
O=C(Cn1ccnc1[N+](=O)[O-])NCc1ccccc1 [BENZNIDAZOLE]		100	94.5		IC50 (Trypanosoma cruzi [5]): 1.17 µM
CC(C)OC(=O)c1c(/N=C2\SCC(=O)N2c2ccccc2)sc2c1CCCC2	33	27	39.4	72	Activity (J774): Toxic; IC50 (Trypanosoma cruzi [5]): 6.96 µM
CCOC(=O)c1c(/N=C2\SC(CC(=O)O)C(=O)N2c2ccccc2)sc2c1CCCC2 (stereo not given)	66	6.4	37.4	86	inhibition [6]: 18%; IC50 (Cruzipain): 121 µM; inhibition [7]: 5.4%
C=CCN1C(=O)CS/C1=N\c1sc2c(c1C(=O)OC(C)C)CCCC2	45	84.1	4.03	70	IC50 (Trypanosoma cruzi [8]): 10.3 µM
C=CCNC(=S)Nc1sc2c(c1C(=O)OCC)CCCC2	29	11.9	11.9	41	
C=CCNC(=S)Nc1sc2c(c1C(=O)OC(C)C)CCCC2	29	15.1	37.8	34	
C=CCn1c(C)c(C(=O)OCC)s/c1=N\c1sc2c(c1C(=O)OC(C)C)CCCC2		6.7	39.2		inhibition [9]: 71%; inhibition [10]: 38%
C=CCN1C(=O)C(CC(=O)O)S/C1=N\c1sc2c(c1C(=O)OCC)CCCC2 (stereo not given)	64	5.1	13.8	89	IC50 (Cruzipain): 50 µM; inhibition [11]: 42%; inhibition [12]: 47%; inhibition [13]: 44%; inhibition [14]: 50%
CCOC(=O)c1c(NC(=S)Nc2ccccc2)sc2c1CCCC2	12	1.6	47	4	
C=CCN1C(=O)C(CC(=O)O)S/C1=N\c1sc2c(c1C(=O)OC(C)C)CCCC2 (stereo not given)	52	7.7	47.2	80	inhibition [6]: 52.7%; IC50 (Cruzipain): 111 µM; inhibition [7]: 53%
CCOC(=O)c1c(/N=C2\SC(C(=O)OCC)C(=O)N2c2ccccc2)sc2c1CCCC2 (stereo not given)	46	9	0.43	66	
CC(C)C[C@H](NC(=O)[C@H]1O[C@@H]1C(=O)O)C(=O)NCCCCN=C(N)N [E-64]					IC50 (Cruzipain): 0.4 µM
CC(C)OC(=O)c1c(/N=c2\scc(-c3ccccc3)n2-c2ccccc2)sc2c1CCCC2	13	4.5	59.5	25	viability at 24 h, 10 µM [15]: > 50%; IC50 (Trypanosoma cruzi [5]): 6.03 µM
C=CCn1c(C)c(C(=O)OCC)s/c1=N\c1sc2c(c1C(=O)OCC)CCCC2	34	7.1	18.3	82	inhibition [6]: 29%; IC50 (Cruzipain): 85 µM; inhibition [7]: 33%
CCOC(=O)c1c(/N=c2\scc(-c3ccccc3)n2-c2ccccc2)sc2c1CCCC2		5.8	23.6		inhibition [16]: 40%; inhibition [14]: 16%
CC(C)OC(=O)c1c(NC(=S)Nc2ccccc2)sc2c1CCCC2	43	5.8	59.6	74	viability at 24 h, 10 µM [15]: > 50%; IC50 (Trypanosoma cruzi [5]): 8.78 µM
C=CCN1C(=O)CS/C1=N\c1sc2c(c1C(=O)OCC)CCCC2	23	4.5	17	40	
CCOC(=O)c1c(/N=C2\SCC(=O)N2c2ccccc2)sc2c1CCCC2	0	3.2	20.1	17	
C=CCn1c(-c2ccccc2)cs/c1=N\c1sc2c(c1C(=O)OCC)CCCC2	87	5.1	53.1	97	IC50 (Cruzipain): 2.4 µM; viability at 24 h, 10 µM [15]: > 50%; inhibition [17]: 55%; inhibition [18]: 62%; IC50 (Trypanosoma cruzi [5]): 9.7 µM
C=CCn1c(-c2ccccc2)cs/c1=N\c1sc2c(c1C(=O)OC(C)C)CCCC2	29	6.1	36	67	

— ChEMBL document CHEMBL3826878, “Design, synthesis, molecular docking and biological evaluation of thiophen-2-iminothiazolidine derivatives for use against Trypanosoma cruzi” (Bioorg Med Chem, 2016)
